FN deposition inh – fibronectin deposition inhibition; AH1F fibroblasts, Alexa488-fibronectin deposition fluorescence, overnight; inhibition, % at 12.6 µM; hit rate 0.086% among 350,000; AID 743247;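 active means mean inhibition across replicates of 30% or more, regardless of how many single replicates reach that level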;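 further: positive control wells lacked labelled fibronectin entirely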
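Material: AH1F fibroblast monolayer depositing Alexa488-labelled fibronectin into matrix | Input: 10000 AH1F cells/well | Medium: DMEM plus 2% serum, read in PBS | Reagent: Alexa488-fibronectin, 24 nM final in well | Compound dosing: One dose per compound, pinned | Schedule: 1 h adhesion, overnight exposure | Measured by: Fluorescence at 485 nm excitation, 525 nm emission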
RAD54 branch – blocks human RAD54 Holliday junction branch migration | hit rate 0.14% among 360,000 | Q92698 | inhibition, % at 10.4 µM | AID 602329 | FAM/BHQ fluorescence;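 active means mean normalized replicate activity at least 40 and at least half of replicates scoring 40 or more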;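 further: 0% = median of neutral control wells and 100% = median of positive control wells; inhibitors cause a drop in the FAM fluorescence signal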
RAD52 anneal inh – inhibitors of human RAD52 DNA annealing. inhibition, % at 18.7 µM. P43351. recombinant RAD52 DNA annealing, FRET fluorescence. hit rate 0.46% among 360,000;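 active means every replicate showing at least 50% inhibition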
MLL AF4-AF9 inh – MLL-AF4/AF9 protein interaction inhibition; AlphaScreen, biotin-AF4 peptide binding to FLAG-AF9; hit rate 0.47% among 350,000; AID 651704; inhibition, % at 10 µM; P42568;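 active means every replicate reaching a set inhibition limit, whatever the replicate mean, cut at about 25% in these data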;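 further: 0% = plate neutral control median and 100% = total signal loss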
N-glyco inh – N-linked glycosylation inhibition. reporter increase, % at 12.5 µM. hit rate 0.23% among 360,000. AID 588692. D54 ERlucT glycosylation luciferase reporter, 24 h; percent of 100 nM tunicamycin response;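 active means mean luciferase reporter signal, scaled so untreated is 0 and the glycosylation-blocking control 100, at or above a set limit in every replicate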;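 further: luciferase carries N-glycosylation sites so blocking glycosylation raises the light; 0% = median of neutral control wells and 100% = median of 100 nM tunicamycin wells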
RAD52 DNA ctr – DNA binding artifact in RAD52 counter-screen; shares compounds with RAD52 anneal inh; Salmon sperm DNA/acridine orange FP displacement; AC50, µM; hit rate 8% among 1,000;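 active means fitted half-maximal concentration for signal loss at or below twice the highest dose tested, in every separate run, actives reach about 64 µM in these data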
* hit, by the source's call; i = inactive; x = not tested or not shown. Compounds with a hit are over-represented: about 0.92% of the library has one in this group of screens.

SMILES | FN deposition inh | RAD54 branch | RAD52 anneal inh | MLL AF4-AF9 inh | N-glyco inh | RAD52 DNA ctr
CCCN1[C@@H]2c3ccc(-c4cccc(C(=O)N(C)C)c4)c(=O)n3C[C@H]1[C@H](CO)[C@H]2C(=O)OC | x | -8 | 12 | -1 | x | x
COC(=O)[C@H]1[C@H](CO)[C@H]2Cn3c(ccc(-c4ccccc4OC)c3=O)[C@@H]1N2Cc1ccccc1 | x | -1 | 0 | -1 | x | x
Oc1ccc2c3c1OC1c4[nH]c5ccccc5c4C[C@@]4(O)C(C2)N(CC2CC2)CC[C@]314 (stereo not given in full) | x | -1 | 0 | x | -2 | x
COC(=O)[C@@H]1[C@@H](CO)[C@@H]2Cn3c(ccc(-c4cccc(F)c4)c3=O)[C@H]1N2Cc1ccccc1 | x | 2 | 6 | 1 | x | x
CC[N+](C)(CC)CCCCOc1ccc2c(c1)C(=O)c1cc(OCCCC[N+](C)(CC)CC)ccc1-2 | -2 | 99* | 105* | 1 | 3 | 19µM*
Oc1ccc2c3c1O[C@H]1c4[nH]c5c(c4CC4(O)C(C2)N(CC2CC2)CCC314)CC1(O)[C@H]2Cc3ccc(O)c4c3[C@@]1(CCN2CC1CC1)C5O4 (stereo not given in full) | x | x | 83* | x | x | i
